Data: ChEMBL document CHEMBL4043120 (Bioorg Med Chem, 2017)
Calls of active or inactive are those of the source. The calls are words filed in the database; no cut-off is given here.

Legend:
[1] = target: T1, Histone-lysine N-methyltransferase EHMT2 (Homo sapiens) (UniProt Q96KQ7); test: (§1) Inhibition of EHMT2 (unknown origin) preincubated for 15 mins followed by SAM and biotinylated H3K9 peptide addition measured after 30 mins by TR-FRET assay
T1 sequence (whole entry): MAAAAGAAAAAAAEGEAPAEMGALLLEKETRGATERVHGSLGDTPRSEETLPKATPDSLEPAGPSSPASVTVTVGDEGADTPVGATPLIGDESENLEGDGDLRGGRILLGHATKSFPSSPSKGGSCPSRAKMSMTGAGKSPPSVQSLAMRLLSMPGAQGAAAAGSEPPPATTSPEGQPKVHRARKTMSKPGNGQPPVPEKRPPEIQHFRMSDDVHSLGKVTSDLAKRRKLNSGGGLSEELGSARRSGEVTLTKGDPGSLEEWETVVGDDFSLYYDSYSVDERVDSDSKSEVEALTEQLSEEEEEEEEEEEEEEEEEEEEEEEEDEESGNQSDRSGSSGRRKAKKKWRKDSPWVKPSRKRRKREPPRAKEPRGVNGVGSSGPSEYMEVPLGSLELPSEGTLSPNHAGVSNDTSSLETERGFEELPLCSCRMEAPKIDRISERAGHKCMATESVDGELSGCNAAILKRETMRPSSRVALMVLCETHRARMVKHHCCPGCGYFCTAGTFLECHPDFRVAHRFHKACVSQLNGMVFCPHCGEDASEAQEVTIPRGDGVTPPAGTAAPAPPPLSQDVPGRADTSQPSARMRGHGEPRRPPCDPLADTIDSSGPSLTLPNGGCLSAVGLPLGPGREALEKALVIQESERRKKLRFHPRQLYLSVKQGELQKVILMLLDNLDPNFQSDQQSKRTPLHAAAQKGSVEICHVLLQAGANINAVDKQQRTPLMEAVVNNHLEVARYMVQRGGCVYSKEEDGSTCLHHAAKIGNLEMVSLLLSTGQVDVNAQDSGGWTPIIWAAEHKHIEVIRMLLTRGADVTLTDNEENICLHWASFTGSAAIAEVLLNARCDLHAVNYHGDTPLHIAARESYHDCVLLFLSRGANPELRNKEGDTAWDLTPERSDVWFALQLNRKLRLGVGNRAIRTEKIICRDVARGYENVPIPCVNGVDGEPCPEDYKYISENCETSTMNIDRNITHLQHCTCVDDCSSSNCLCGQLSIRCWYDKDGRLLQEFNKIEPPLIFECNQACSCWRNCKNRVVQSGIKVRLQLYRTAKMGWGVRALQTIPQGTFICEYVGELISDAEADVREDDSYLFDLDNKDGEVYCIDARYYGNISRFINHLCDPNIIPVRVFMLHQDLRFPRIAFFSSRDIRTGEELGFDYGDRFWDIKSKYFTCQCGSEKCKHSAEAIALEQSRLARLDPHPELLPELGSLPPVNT

[2] = target: T2, Histone-lysine N-methyltransferase EHMT1 (Homo sapiens, UniProt Q9H9B1); test: (§2) Inhibition of EHMT1 (unknown origin) preincubated for 5 mins followed by SAM and biotinylated H3K9 peptide addition measured after 120 mins by HTRF assay
T2 sequence (Q9H9B1 whole entry): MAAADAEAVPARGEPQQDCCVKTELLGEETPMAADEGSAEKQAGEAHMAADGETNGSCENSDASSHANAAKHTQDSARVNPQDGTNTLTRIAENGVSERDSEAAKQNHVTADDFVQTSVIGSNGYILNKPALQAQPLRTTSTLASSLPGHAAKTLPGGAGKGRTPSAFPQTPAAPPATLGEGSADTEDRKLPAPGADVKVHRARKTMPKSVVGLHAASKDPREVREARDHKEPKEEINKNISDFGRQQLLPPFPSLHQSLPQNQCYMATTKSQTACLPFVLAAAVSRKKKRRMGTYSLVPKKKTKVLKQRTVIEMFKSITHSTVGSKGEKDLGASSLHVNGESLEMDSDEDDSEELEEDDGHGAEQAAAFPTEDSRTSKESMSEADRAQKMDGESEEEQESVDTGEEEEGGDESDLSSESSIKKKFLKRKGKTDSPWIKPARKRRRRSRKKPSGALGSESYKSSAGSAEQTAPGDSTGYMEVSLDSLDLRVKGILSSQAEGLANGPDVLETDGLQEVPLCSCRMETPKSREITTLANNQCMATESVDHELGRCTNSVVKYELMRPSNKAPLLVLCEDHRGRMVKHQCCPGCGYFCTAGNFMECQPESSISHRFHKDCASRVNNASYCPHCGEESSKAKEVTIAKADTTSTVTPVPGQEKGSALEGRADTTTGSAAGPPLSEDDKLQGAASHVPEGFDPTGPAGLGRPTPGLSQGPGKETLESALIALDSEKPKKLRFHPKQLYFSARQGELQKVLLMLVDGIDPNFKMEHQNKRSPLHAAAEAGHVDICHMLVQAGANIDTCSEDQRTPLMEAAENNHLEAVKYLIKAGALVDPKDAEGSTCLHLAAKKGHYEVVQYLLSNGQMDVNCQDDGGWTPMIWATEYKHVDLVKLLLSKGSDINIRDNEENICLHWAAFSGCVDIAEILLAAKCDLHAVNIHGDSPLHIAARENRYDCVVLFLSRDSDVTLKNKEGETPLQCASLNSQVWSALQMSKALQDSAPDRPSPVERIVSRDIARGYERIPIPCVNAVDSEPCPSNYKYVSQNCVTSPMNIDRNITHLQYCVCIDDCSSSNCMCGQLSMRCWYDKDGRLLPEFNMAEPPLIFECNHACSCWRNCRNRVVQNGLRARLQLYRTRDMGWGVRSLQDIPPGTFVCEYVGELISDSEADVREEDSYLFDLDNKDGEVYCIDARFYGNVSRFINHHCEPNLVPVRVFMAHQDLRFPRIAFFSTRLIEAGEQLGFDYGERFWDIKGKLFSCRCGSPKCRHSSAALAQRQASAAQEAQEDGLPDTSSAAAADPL
Method in brief: (§3)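 Final 0.4 nM enzyme, 150 nM biotinylated H3(1-21)K9 peptide, 6 μM SAM, pH 8.8 Tris buffer, 1% DMSO. Eu-antibody/SA-XL665 HTRF read at 665/620 nm. Mean±SEM of 3-4 independent experiments in triplicate.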

[3] = target: T3, Histone-lysine N-methyltransferase EHMT1 (Homo sapiens) (UniProt Q9H9B1); test: as §2; method in brief: as §3
T3 sequence (whole entry): T2 sequence (Q9H9B1 whole entry)

[4] = target: T1, Histone-lysine N-methyltransferase EHMT2 (Homo sapiens); test: Inhibition of EHMT2 (unknown origin) at 400 uM preincubated for 15 mins followed by SAM and biotinylated H3K9 peptide addition measured after 30 mins by TR-FRET assay relative to control
Method in brief: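 Single-point EHMT2 screen at 400 μM, 1% DMSO. Final 0.6 nM EHMT2, 0.5 µM biotinylated H3(1-21)K9 peptide, 3 µM SAM in 50 mM Tris-HCl pH 9.0, 50 mM NaCl, 1 mM DTT, 0.01% Tween-20. Detection 60 min with final 2 nM Eu-antibody, 50 nM ULight-streptavidin, 0.0001% poly-L-lysine. TR-FRET read at 665/620 nm.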

[5] = target: T3, Histone-lysine N-methyltransferase EHMT1 (Homo sapiens); test: Inhibition of EHMT1 (unknown origin) at 200 uM preincubated for 5 mins followed by SAM and biotinylated H3K9 peptide addition measured after 120 mins by HTRF assay relative to control
Method in brief: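 Final EHMT1 0.4 nM, biotinylated unmethylated H3(1-21)K9 peptide 150 nM, SAM 6 μM in 50 mM Tris-HCl pH 8.8, 50 mM NaCl, 1 mM DTT, 0.01% Tween-20; samples at 200 μM, 1% DMSO final. Detection by Eu-antibody plus streptavidin-XL665, 60 min. HTRF read: excitation 320 or 340 nm, emission 665/620 nm.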

[6] = target: Protein arginine N-methyltransferase 1 (Homo sapiens) (UniProt Q99873); test: Inhibition of PRMT1 (unknown origin) at 400 uM preincubated for 5 mins followed by SAM and H4 (1 to 25 residues) peptide addition measured after 1 hr by HTRF assay relative to control
Protein arginine N-methyltransferase 1 (Homo sapiens), sequence (Q99873 whole entry, looked up, the tested form may be a part): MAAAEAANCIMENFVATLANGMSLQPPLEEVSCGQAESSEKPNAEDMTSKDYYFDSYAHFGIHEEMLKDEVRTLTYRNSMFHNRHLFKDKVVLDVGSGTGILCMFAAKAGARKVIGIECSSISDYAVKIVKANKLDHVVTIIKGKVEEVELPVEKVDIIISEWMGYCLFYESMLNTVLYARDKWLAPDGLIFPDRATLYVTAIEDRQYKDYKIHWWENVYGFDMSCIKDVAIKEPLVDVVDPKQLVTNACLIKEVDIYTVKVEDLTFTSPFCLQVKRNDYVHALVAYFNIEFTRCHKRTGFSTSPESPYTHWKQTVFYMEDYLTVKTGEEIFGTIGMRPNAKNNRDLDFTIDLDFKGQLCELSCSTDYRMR

[7] = target: T4, Histone-lysine N-methyltransferase EHMT2 (Homo sapiens, UniProt Q96KQ7); test: as §1
T4 sequence (Q96KQ7 whole entry): T1 sequence (whole entry)

[8] = test system: MDA-MB-231; test: Antiproliferative activity against human MDA-MB-231 cells at 200 uM after 72 hrs by sulforhodamine B assay relative to control; assay type: functional; settings: MDA-MB-231, 72 h
[9] = test system: HL-60; test: Antiproliferative activity against human HL60 cells at 200 uM after 72 hrs by CCK8 assay relative to control; assay type: functional; settings: HL-60, 72 h
[10] = target: T2, Histone-lysine N-methyltransferase EHMT1; test: Inhibition of EHMT1 (unknown origin)

Row | SMILES | inhibition [1] | IC50 ([2]; read-out: IC50) [µM] | inhibition [3] | inhibition [4] [%] | inhibition [5] | inhibition [6] | IC50 [7] [µM] | IC50 [2] | inhibition at 200 µM [8] [%] | inhibition at 200 µM [9] [%] | IC50 [10] [µM]
1 | Nc1ncnc2c1ncn2[C@@H]1O[C@H](C[C@H](N)CC2CCC2)[C@@H](O)[C@H]1O | Dose-dependent effect | 115 | Dose-dependent effect | 44 | 53.2% | – | – | – | – | – | –
2 | Nc1ncnc2c1ncn2[C@@H]1O[C@H](C[C@@H](N)CCC2CCCCC2)[C@@H](O)[C@H]1O | Dose-dependent effect | – | Dose-dependent effect | 42.7 | 40.9% | – | – | – | – | – | –
3 | CCN(CC1CCCCC1)C[C@H]1O[C@@H](n2cnc3c(N)ncnc32)[C@H](O)[C@@H]1O | Dose-dependent effect | – | Dose-dependent effect | 39.1 | 24.1% | – | – | – | – | – | –
4 | Nc1ncnc2c1ncn2[C@@H]1O[C@H](C[C@H](N)CCC2CCCCC2)[C@@H](O)[C@H]1O | Dose-dependent effect | – | Dose-dependent effect | 47.8 | 46.3% | – | – | – | – | – | –
5 | Nc1ncnc2c1ncn2[C@@H]1O[C@H](C[C@@H](N)CC2CCCC2)[C@@H](O)[C@H]1O | Dose-dependent effect | 95.1 | Dose-dependent effect | 55.3 | 75.7% | inactive | 191 | – | – | – | –
6 | CN(CC1CCCCC1)C[C@H]1O[C@@H](n2cnc3c(N)ncnc32)[C@H](O)[C@@H]1O | Dose-dependent effect | – | Dose-dependent effect | 31.9 | inactive | – | – | Not Active | – | – | –
7 | Nc1ncnc2c1ncn2[C@@H]1O[C@H](C[C@H](N)CC2CCCCC2)[C@@H](O)[C@H]1O | Dose-dependent effect | 146 | Dose-dependent effect | 45.3 | 58.1% | inactive | – | – | – | – | –
8 | Nc1ncnc2c1ncn2[C@@H]1O[C@H](C[C@@H](N)CC2CC2)[C@@H](O)[C@H]1O | Dose-dependent effect | 21.8 | Dose-dependent effect | 77.6 | 88.9% | inactive | 39.6 | – | 41.4 | 37.9 to 38.4 | –
9 | Nc1ncnc2c1ncn2[C@@H]1O[C@H](C[C@@H](N)CC[C@H](N)C(=O)O)[C@@H](O)[C@H]1O [SINEFUNGIN] | Dose-dependent effect | 28.4 | Dose-dependent effect | 79.5 | 100% | – | – | – | 42.8 | 41 | 0.1 to 20
10 | COc1cc2nc(N3CCCN(C)CC3)nc(NC3CCN(Cc4ccccc4)CC3)c2cc1OC | – | – | – | – | – | – | – | – | 87.2 | 81.8 | –
11 | Nc1ncnc2c1ncn2[C@@H]1O[C@H](C[C@@H](N)CC2CCCCC2)[C@@H](O)[C@H]1O | Dose-dependent effect | 204 | Dose-dependent effect | 43.7 | 72.7% | inactive | – | – | – | – | –
12 | Nc1ncnc2c1ncn2[C@@H]1O[C@H](C[C@H](N)CC2CC2)[C@@H](O)[C@H]1O | Dose-dependent effect | – | Dose-dependent effect | 65.7 | 52.2% | 20% | 67.2 | – | – | – | –
13 | Nc1ncnc2c1ncn2[C@@H]1O[C@H](C[C@H](N)CC2CCCC2)[C@@H](O)[C@H]1O | Dose-dependent effect | – | Dose-dependent effect | 43.6 | 12.5% | – | – | – | – | – | –
14 | CCCN(CC1CCCCC1)C[C@H]1O[C@@H](n2cnc3c(N)ncnc32)[C@H](O)[C@@H]1O | Dose-dependent effect | – | Dose-dependent effect | 19.8 | inactive | – | – | Not Active | – | – | –
15 | Nc1ncnc2c1ncn2[C@@H]1O[C@H](C[C@@H](N)CC2CCC2)[C@@H](O)[C@H]1O | Dose-dependent effect | 47.7 | Dose-dependent effect | 58.9 | 69.7% | inactive | 169 | – | – | – | –
